Source: ChEMBL document CHEMBL4257594 (J Med Chem, 2018)
Calls of active or inactive are those of the source. The rule behind the calls is not given here.

Key:
Cytochrome P450 3A4 = Cytochrome P450 3A4 (Homo sapiens, UniProt P08684); test: (§1) Inhibition of human liver microsome CYP3A4 at 1 uM expressed in baculosomes using fluorogenic-DBOMF as substrate preincubated for 10 mins followed by substrate addition and measured after 60 mins by fluorescence based assay; assay type: ADME, microsomes; details: microsomes, 1 h, 1 µM
Summary of the method: (§2)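 CYP3A4 baculosomes preincubated with drug at 1 µM for 10 min at 37 °C before Vivid green substrate added. Fluorescence (ex/em 485/520) read 60 min after substrate addition. Percent inhibition set against 10 μM ketoconazole as the 100% control; mean ± SD of three independent experiments run in triplicate.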

HUVEC = test: Anti-angiogenic activity against HUVEC after 24 hrs by scintillation counting based [3H]-thymidine incorporation assay; assay type: functional, cell-based; details: Homo sapiens
Summary of the method: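 HUVEC seeded at 2000 cells/well and left to settle overnight, then drug added in triplicate for 24 h. Mean ± SD of three independent experiments run in triplicate.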

CYP3A4 = CYP3A4 (Homo sapiens, UniProt P08684); test: as §1; assay type: ADME, microsomes; details: recombinant CYP3A4 expressed in baculosomes, probe DBOMF (fluorogenic); summary of the method: as §2
[1] = biological target: T1, NPC intracellular cholesterol transporter 1 (Homo sapiens) (UniProt O15118); test: Binding affinity to NPC1 in HUVEC assessed as increase in cholesterol accumulation in late endosome/lysosome at 0.2 uM after 14 hrs by filipin staining-based confocal microscopy; assay type: cell-based
T1 sequence (whole entry): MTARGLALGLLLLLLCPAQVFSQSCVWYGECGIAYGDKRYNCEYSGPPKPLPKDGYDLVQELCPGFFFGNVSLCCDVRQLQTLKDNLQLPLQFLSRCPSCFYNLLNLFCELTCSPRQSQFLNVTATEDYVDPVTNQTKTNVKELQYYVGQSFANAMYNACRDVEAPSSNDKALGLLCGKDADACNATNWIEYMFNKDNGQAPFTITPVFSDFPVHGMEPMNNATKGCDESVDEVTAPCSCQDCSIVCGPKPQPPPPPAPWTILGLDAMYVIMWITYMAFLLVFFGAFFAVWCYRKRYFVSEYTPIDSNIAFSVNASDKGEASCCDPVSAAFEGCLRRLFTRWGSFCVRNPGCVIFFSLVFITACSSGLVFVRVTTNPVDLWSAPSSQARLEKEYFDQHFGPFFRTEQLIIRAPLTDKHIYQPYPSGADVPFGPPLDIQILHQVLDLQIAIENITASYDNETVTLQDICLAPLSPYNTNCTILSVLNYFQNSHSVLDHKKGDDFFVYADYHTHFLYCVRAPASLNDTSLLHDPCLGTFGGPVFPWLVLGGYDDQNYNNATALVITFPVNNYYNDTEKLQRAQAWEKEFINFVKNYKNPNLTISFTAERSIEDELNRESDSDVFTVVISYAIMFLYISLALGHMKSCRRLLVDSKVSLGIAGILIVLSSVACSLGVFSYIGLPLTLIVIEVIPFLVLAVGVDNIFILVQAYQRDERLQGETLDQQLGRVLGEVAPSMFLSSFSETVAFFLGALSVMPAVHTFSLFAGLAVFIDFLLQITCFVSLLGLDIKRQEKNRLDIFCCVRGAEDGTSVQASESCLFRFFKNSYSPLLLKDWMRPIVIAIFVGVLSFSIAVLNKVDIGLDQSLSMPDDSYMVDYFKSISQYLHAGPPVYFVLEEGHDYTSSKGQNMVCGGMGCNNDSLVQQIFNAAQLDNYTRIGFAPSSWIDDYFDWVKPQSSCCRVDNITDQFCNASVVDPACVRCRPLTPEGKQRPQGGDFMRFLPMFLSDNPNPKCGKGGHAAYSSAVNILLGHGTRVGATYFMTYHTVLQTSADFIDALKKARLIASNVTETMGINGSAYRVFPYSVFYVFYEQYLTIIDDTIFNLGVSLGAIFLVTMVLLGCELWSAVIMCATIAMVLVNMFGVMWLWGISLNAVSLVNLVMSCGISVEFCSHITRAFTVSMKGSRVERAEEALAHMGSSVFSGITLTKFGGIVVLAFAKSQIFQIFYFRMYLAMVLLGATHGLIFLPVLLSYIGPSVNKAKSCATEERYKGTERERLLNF
Summary of the method: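 Methods give HUVEC (2,000) on chamber slides, settled overnight, then 0.1 µM drug or DMSO for 14 h; legend gives 0.2 μM for 24 h. Cells fixed in 4% paraformaldehyde for 15 min, then stained with 50 µg/ml filipin for 1 h in the dark. Imaged by confocal microscopy at 360/460 nm.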

[2] = biological target: Non-selective voltage-gated ion channel VDAC1 (Homo sapiens) (UniProt P21796); test: Binding affinity to VDAC1 (unknown origin) at 10 uM using itraconazole as probe by photoaffinity probe competitor assay
Sequence of Non-selective voltage-gated ion channel VDAC1 (Homo sapiens) (P21796 whole entry): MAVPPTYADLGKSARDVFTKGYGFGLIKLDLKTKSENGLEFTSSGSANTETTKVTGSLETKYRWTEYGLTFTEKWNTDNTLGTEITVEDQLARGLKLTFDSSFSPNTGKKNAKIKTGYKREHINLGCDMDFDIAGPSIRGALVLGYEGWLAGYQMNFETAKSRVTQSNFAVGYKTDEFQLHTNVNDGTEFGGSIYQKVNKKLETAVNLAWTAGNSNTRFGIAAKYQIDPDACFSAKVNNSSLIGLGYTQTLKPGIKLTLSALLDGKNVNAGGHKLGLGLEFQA

Sequence of Cytochrome P450 3A4 (P08684 whole entry): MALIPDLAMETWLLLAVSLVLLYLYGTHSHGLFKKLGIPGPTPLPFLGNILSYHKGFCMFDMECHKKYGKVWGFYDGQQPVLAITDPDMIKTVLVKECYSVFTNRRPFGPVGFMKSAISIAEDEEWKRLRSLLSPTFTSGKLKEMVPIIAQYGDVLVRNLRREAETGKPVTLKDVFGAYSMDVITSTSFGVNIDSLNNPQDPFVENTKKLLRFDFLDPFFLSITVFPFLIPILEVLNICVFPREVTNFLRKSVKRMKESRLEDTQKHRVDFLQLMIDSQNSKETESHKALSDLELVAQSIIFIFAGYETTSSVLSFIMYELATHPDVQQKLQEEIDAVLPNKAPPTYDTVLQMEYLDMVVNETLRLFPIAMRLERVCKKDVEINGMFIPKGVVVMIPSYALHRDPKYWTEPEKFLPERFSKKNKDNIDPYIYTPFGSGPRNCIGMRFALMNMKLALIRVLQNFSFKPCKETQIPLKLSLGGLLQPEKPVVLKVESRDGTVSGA
Sequence of CYP3A4 (P08684 whole entry): as above

| SMILES | inhibition (INH) (Cytochrome P450 3A4) | IC50 (HUVEC) [nM] | inhibition at 1 h, 1 µM (CYP3A4) [%] | Activity [1] | Activity [2] |
| --- | --- | --- | --- | --- | --- |
| CCC(C)n1ncn(-c2ccc(N3CCN(c4ccc(OC[C@@H]5CO[C@@](CC6CCCC6)(c6ccc(Cl)cc6Cl)O5)cc4)CC3)cc2)c1=O (stereo not given in full) | Not Active | 512 | – | – | – |
| CCC(C)n1ncn(-c2ccc(N3CCN(c4ccc(OC[C@@H]5CO[C@@](Cn6cnc(C)c6)(c6ccc(Cl)cc6Cl)O5)cc4)CC3)cc2)c1=O (stereo not given in full) | – | 102 | 98 | – | – |
| CCC(C)n1ncn(-c2ccc(N3CCN(c4ccc(OC[C@@H]5CO[C@@](Cn6cccn6)(c6ccc(Cl)cc6Cl)O5)cc4)CC3)cc2)c1=O (stereo not given in full) | Not Active | 307 | – | – | – |
| CCC(C)n1ncn(-c2ccc(N3CCN(c4ccc(OC[C@@H]5CO[C@@](CBr)(c6ccc(Cl)cc6Cl)O5)cc4)CC3)cc2)c1=O (stereo not given in full) | – | 569 | 3 | – | – |
| CCC(C)n1ncn(-c2ccc(N3CCN(c4ccc(OC[C@@H]5CO[C@@](CN6CCNCC6)(c6ccc(Cl)cc6Cl)O5)cc4)CC3)cc2)c1=O (stereo not given in full) | – | 608 | 91 | – | – |
| CCC(C)n1ncn(-c2ccc(N3CCN(c4ccc(OC[C@@H]5CO[C@@](Cn6ccnc6C(C)C)(c6ccc(Cl)cc6Cl)O5)cc4)CC3)cc2)c1=O (stereo not given in full) | – | 84 | 6 | Active | – |
| CCC(C)n1ncn(-c2ccc(N3CCN(c4ccc(OC[C@@H]5CO[C@@](Cn6nnnc6-c6ccccc6)(c6ccc(Cl)cc6Cl)O5)cc4)CC3)cc2)c1=O (stereo not given in full) | – | 119 | 18 | – | – |
| CCC(C)n1ncn(-c2ccc(N3CCN(c4ccc(OC[C@@H]5COC(c6ccc(Cl)cc6Cl)O5)cc4)CC3)cc2)c1=O (mixture of isomers) | Not Active | 328 | – | – | – |
| CCC(C)n1ncn(-c2ccc(N3CCN(c4ccc(OC[C@@H]5CO[C@@](Cn6c(C)cnc6C)(c6ccc(Cl)cc6Cl)O5)cc4)CC3)cc2)c1=O (stereo not given in full) | – | 765 | 23 | – | – |
| CCC(C)n1ncn(-c2ccc(N3CCN(c4ccc(OC[C@@H]5CO[C@@](Cn6ccnc6)(c6ccc(Cl)cc6Cl)O5)cc4)CC3)cc2)c1=O (stereo not given in full) | – | 85 | 99 | – | – |
| CCC(C)n1ncn(-c2ccc(N3CCN(c4ccc(OC[C@@H]5CO[C@@](Cn6cnc(C)n6)(c6ccc(Cl)cc6Cl)O5)cc4)CC3)cc2)c1=O (stereo not given in full) | – | 272 | 30 | – | – |
| CCC(C)n1ncn(-c2ccc(N3CCN(c4ccc(OC[C@@H]5CO[C@@](Cn6cc(C)nc6C)(c6ccc(Cl)cc6Cl)O5)cc4)CC3)cc2)c1=O (stereo not given in full) | – | 492 | 38 | – | – |
| CCC(C)n1ncn(-c2ccc(N3CCN(c4ccc(OC[C@@H]5CO[C@@](Cn6nc(C)nc6C)(c6ccc(Cl)cc6Cl)O5)cc4)CC3)cc2)c1=O (stereo not given in full) | – | 221 | 27 | – | – |
| CCC(C)n1ncn(-c2ccc(N3CCN(c4ccc(OC[C@@H]5CO[C@@](Cn6ccnc6-c6ccccc6)(c6ccc(Cl)cc6Cl)O5)cc4)CC3)cc2)c1=O (stereo not given in full) | – | 136 | 23 | – | Active |
